Activity calls are given as the source filed them. The calls are words filed in the database; no cut-off is given here.
Legend:
[1] = system: Rattus norvegicus; assay: Antihyperlipidemic activity in Charles-Foster rat assessed as reversal of triton-induced increase in plasma phospholipid level at 100 mg/kg, po after 18 hrs relative to control; format: functional
Method in brief: (§1)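 Male adult Charles Foster rats (200-225 g), 6 per group; triton WR-1339 400 mg/kg i.p. plus oral test agent in 0.2% gum acacia suspension, given together, diet withdrawn. After 18 h, retro-orbital EDTA blood was centrifuged 2500 g, 4 °C, 10 min; plasma was diluted 1:3 in saline and TC, PL and TG were assayed enzymatically (mg/dl). Mean ± SD; Student's t-test.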

[2] = system: Rattus norvegicus; assay: Antihyperlipidemic activity in Charles-Foster rat assessed as reversal of triton-induced increase in plasma total cholesterol level at 100 mg/kg, po after 18 hrs relative to triton-treated control; format: functional; method in brief: as §1
[3] = system: Rattus norvegicus; assay: Antihyperlipidemic activity in Charles-Foster rat assessed as reversal of triton-induced increase in plasma total cholesterol level at 100 mg/kg, po after 18 hrs relative to control; format: functional; method in brief: as §1
[4] = system: Rattus norvegicus; assay: Antihyperlipidemic activity in Charles-Foster rat assessed as post heparin lipolytic activity at 100 mg/kg, po after 18 hrs by spectrophotometric analysis relative to triton-treated control; format: functional
Method in brief: (§2)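 Male adult Charles Foster rats (200-225 g), 6 per group. Triton WR-1339 400 mg/kg i.p.; test agent 100 mg/kg p.o. as gum acacia (0.2% w/v) suspension in water, given simultaneously, diet withdrawn; vehicle to control and triton groups. At 18 h under thiopentone (50 mg/kg), retro-orbital blood collected into EDTA and plasma separated. Post-heparin lipolytic activity read spectrophotometrically as nmol free fatty acid/h/ml plasma; mean ± SD; Student's t-test.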

[5] = system: Rattus norvegicus; assay: Antihyperlipidemic activity in Charles-Foster rat assessed as post heparin lipolytic activity at 100 mg/kg, po after 18 hrs by spectrophotometric analysis relative to control; format: functional; method in brief: as §2
[6] = system: Rattus norvegicus; assay: Antihyperlipidemic activity in Charles-Foster rat assessed as reversal of triton-induced increase in plasma triglyceride level at 100 mg/kg, po after 18 hrs relative to triton-treated control; format: functional; method in brief: as §1
[7] = system: Rattus norvegicus; assay: Antihyperlipidemic activity in Charles-Foster rat assessed as reversal of triton-induced increase in plasma triglyceride level at 100 mg/kg, po after 18 hrs relative to control; format: functional; method in brief: as §1
[8] = system: Rattus norvegicus; assay: Antihyperlipidemic activity in Charles-Foster rat assessed as reversal of triton-induced increase in plasma phospholipid level at 100 mg/kg, po after 18 hrs relative to triton-treated control; format: functional; method in brief: as §1
[9] = system: Rattus norvegicus; assay: Antihyperlipidemic activity in triton-induced Charles-Foster rat assessed as increase in plasma lecithin cholesterol acyltransferase activity at 100 mg/kg, po after 18 hrs by colorimetric assay; format: functional, organism-based; design: dose 100 mg/kg
[10] = Antioxidant activity assessed as inhibition of microsomal lipid peroxidation at 200 ug/mL by spectrophotometric analysis relative to control; format: functional
[11] = Antioxidant activity assessed as inhibition of hydroxyl radical generation at 200 ug/mL after 90 mins by spectrophotometric analysis relative to control; format: functional
Method in brief: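 Hydroxyl radicals were generated non-enzymically from deoxyribose (2.8 mM), FeSO4 (2 mM), sodium ascorbate (2.0 mM) and H2O2 (2.8 mM) in KH2PO4 buffer pH 7.4, 2.5 mL final, with or without agent at 200 µg/ml, for 90 min at 37 °C. MDA was read spectrophotometrically by the thiobarbituric acid method against reference samples and reagent blanks.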

For `COc1ccc(C(=O)c2cc3cc(C(c4c[nH]c5ccccc45)c4c[nH]c5ccccc45)cc(C(C)C)c3o2)cc1`, the Activity [1] was 175.84 mg/dL, the Activity [2] was -17% and the Activity [3] was 152.89 mg/dL. It also gave an Activity [4] of 12%, an Activity [5] of 14.79 nmol/h/mL and an Activity [6] of -16%. The Activity [7] was 181.53 mg/dL and the Activity [8] was -15%.
`CCc1cc(C(c2c[nH]c3ccccc23)c2c[nH]c3ccccc23)cc2cc(C(=O)c3ccc(OC)cc3)oc12` showed an Activity [1] of 190.32 mg/dL, an Activity [2] of -8% and an Activity [3] of 169.47 mg/dL. It also gave an Activity [4] of 8%, an Activity [5] of 14.26 nmol/h/mL and an Activity [6] of -9%. For the same compound, the Activity [7] was 196.66 mg/dL and the Activity [8] was -8%.
`CC(C)c1cc(C(c2c[nH]c3ccccc23)c2c[nH]c3ccccc23)cc2cc(C(=O)c3ccc(C#N)cc3)oc12` gave an Activity [1] of 186.19 mg/dL, an Activity [2] of -9% and an Activity [3] of 167.63 mg/dL. It also gave an Activity [4] of 4%, an Activity [5] of 13.75 nmol/h/mL and an Activity [6] of -10%. For the same compound, the Activity [7] was 193.81 mg/dL and the Activity [8] was -10%.
Compound `COc1ccc(C(=O)c2cc3cc(C(c4c[nH]c5ccccc45)c4c[nH]c5ccccc45)cc(C)c3o2)cc1` has an Activity [1] of 184.12 mg/dL, an Activity [2] of -12% and an Activity [3] of 162.1 mg/dL. It also gave an Activity [4] of 4%, an Activity [5] of 13.71 nmol/h/mL and an Activity [6] of -10%. For the same compound, the Activity [7] was 194.49 mg/dL and the Activity [8] was -11%.
In the case of `Cc1ccc(C)c(OCCCC(C)(C)C(=O)O)c1` [GEMFIBROZIL], the Activity [1] was 134.47 mg/dL, the Activity [2] was -34% and the Activity [3] was 121.57 mg/dL. For the same compound, the Activity [9] was “Active”, the Activity [4] was 20% and the Activity [5] was 15.85 nmol/h/mL. For the same compound, the Activity [6] was -34%, the Activity [7] was 142.63 mg/dL and the Activity [8] was -35%.
With `Cc1c(C)c2c(c(C)c1O)CC[C@@](C)(CCC[C@H](C)CCC[C@H](C)CCCC(C)C)O2` the inhibition [10] was 52% and the inhibition [11] was 49%.
Compound `COc1ccc(C(=O)c2cc3cc(C(c4c[nH]c5ccccc45)c4c[nH]c5ccccc45)cc(C(C)(C)C)c3o2)cc1` has an Activity [1] of 190.32 mg/dL, an Activity [2] of -7% and an Activity [3] of 171.31 mg/dL. For the same compound, the Activity [4] was 4%, the Activity [5] was 13.73 nmol/h/mL and the Activity [6] was -8%. It also gave an Activity [7] of 198.82 mg/dL and an Activity [8] of -8%.
Compound `Cc1cc(C(c2c[nH]c3ccccc23)c2c[nH]c3ccccc23)cc2cc(C(=O)c3ccc(Cl)cc3)oc12` has an Activity [1] of 186.19 mg/dL, an Activity [2] of -11% and an Activity [3] of 163.94 mg/dL. It also gave an Activity [4] of 9%, an Activity [5] of 14.39 nmol/h/mL and an Activity [6] of -11%. It also gave an Activity [7] of 192.33 mg/dL and an Activity [8] of -10%.
In the case of `CC(C)(C)c1cc(C(c2c[nH]c3ccccc23)c2c[nH]c3ccccc23)cc2cc(C(=O)c3ccc(Cl)cc3)oc12`, the Activity [1] was 187.91 mg/dL, the Activity [2] was -10% and the Activity [3] was 165.78 mg/dL. The Activity [4] was 9%, the Activity [5] was 14.37 nmol/h/mL and the Activity [6] was -10%. For the same compound, the Activity [7] was 194.49 mg/dL and the Activity [8] was -9%.
`CCCc1cc(C(c2c[nH]c3ccc(O)cc23)c2c[nH]c3ccc(O)cc23)cc2cc(C(=O)c3ccc(OC)cc3)oc12` gave an Activity [1] of 161.36 mg/dL, an Activity [2] of -22% and an Activity [3] of 143.68 mg/dL. The Activity [4] was 15%, the Activity [5] was 15.19 nmol/h/mL and the Activity [6] was -20%. The Activity [7] was 172.88 mg/dL and the Activity [8] was -22%.
For `OC[C@@H](O)[C@@H](O)[C@H](O)[C@H](O)CO`, the inhibition [10] was 52% and the inhibition [11] was 49%.
With `CCc1cc(C(c2c[nH]c3ccccc23)c2c[nH]c3ccccc23)cc2cc(C(=O)c3ccc(Cl)cc3)oc12` the Activity [1] was 163.43 mg/dL, the Activity [2] was -20% and the Activity [3] was 147.36 mg/dL. The Activity [4] was 14%, the Activity [5] was 15.05 nmol/h/mL and the Activity [6] was -21%. The Activity [7] was 170.72 mg/dL and the Activity [8] was -21%.
`Cc1ccc(C(=O)c2cc3cc(C(c4c[nH]c5ccccc45)c4c[nH]c5ccccc45)cc(C)c3o2)cc1` gave an Activity [1] of 190.32 mg/dL, an Activity [2] of -8% and an Activity [3] of 169.47 mg/dL. It also gave an Activity [4] of 8%, an Activity [5] of 14.26 nmol/h/mL and an Activity [6] of -9%. It also gave an Activity [7] of 196.66 mg/dL and an Activity [8] of -8%.
With `COc1ccc(C(=O)c2cc3cc(C(c4c[nH]c5ccc([N+](=O)[O-])cc45)c4c[nH]c5ccc([N+](=O)[O-])cc45)cc(C(C)C)c3o2)cc1` the Activity [1] was 186.19 mg/dL, the Activity [2] was -9% and the Activity [3] was 167.63 mg/dL. It also gave an Activity [4] of 4%, an Activity [5] of 13.75 nmol/h/mL and an Activity [6] of -10%. For the same compound, the Activity [7] was 193.81 mg/dL and the Activity [8] was -10%.
Compound `CC(C)c1cc(C(c2c[nH]c3ccccc23)c2c[nH]c3ccccc23)cc2cc(C(=O)c3ccc(Cl)cc3)oc12` has an Activity [1] of 186.19 mg/dL, an Activity [2] of -12% and an Activity [3] of 162.1 mg/dL. For the same compound, the Activity [4] was 4%, the Activity [5] was 13.77 nmol/h/mL and the Activity [6] was -10%. For the same compound, the Activity [7] was 194.4 mg/dL and the Activity [8] was -10%.
Work on `CCc1cc(C(c2c[nH]c3ccc([N+](=O)[O-])cc23)c2c[nH]c3ccc([N+](=O)[O-])cc23)cc2cc(C(=O)c3ccc(OC)cc3)oc12` yielded an Activity [1] of 194.46 mg/dL, an Activity [2] of -4% and an Activity [3] of 176.84 mg/dL. It also gave an Activity [4] of 2%, an Activity [5] of 13.47 nmol/h/mL and an Activity [6] of -4%. It also gave an Activity [7] of 207.46 mg/dL and an Activity [8] of -6%.
In the case of `Cc1cc(C(c2c[nH]c3ccccc23)c2c[nH]c3ccccc23)cc2cc(C(=O)c3ccc(C#N)cc3)oc12`, the Activity [1] was 190.11 mg/dL, the Activity [2] was -7% and the Activity [3] was 171.25 mg/dL. For the same compound, the Activity [4] was 5%, the Activity [5] was 13.87 nmol/h/mL and the Activity [6] was -7%. The Activity [7] was 200.98 mg/dL and the Activity [8] was -8%.
Compound `COc1ccc(C(=O)c2cc3cc(C(c4c[nH]c5ccc(OC)cc45)c4c[nH]c5ccc(OC)cc45)cc(Cl)c3o2)cc1` has an Activity [1] of 165.5 mg/dL, an Activity [2] of -21% and an Activity [3] of 145.52 mg/dL. It also gave an Activity [4] of 15%, an Activity [5] of 15.19 nmol/h/mL and an Activity [6] of -22%. The Activity [7] was 168.56 mg/dL and the Activity [8] was -20%.
